This note sets out measurements from the RNAGym collection of RNA variant scans (doi:10.1126/science.aae0568).

B1: tRNA (parent)
chain: GUUCCGUUGGCGUAAUGGUAACGCGUCUCCCUCCUAAGGAGAAGACUGCGGGUUCGAGUCCCGUACGGAACG

This sample holds only a part of the variants without activity.

Variants of B1 are the subject of this series. The series can be described thus: yeast fitness relative to wild type (ratio to wild type); higher = fitter; tRNA-Arg(CCU), competitive growth, 37 C, YPD. An outline of the steps: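 Amplicons of the tRNA-Arg(CCU) gene were sequenced, 100-nucleotide paired-end, from the start population and from each end population of a pooled yeast competition. The competition, in six parallel replicates, lasted 24 hours in YPD at 37°C. Fitness relative to wild type was calculated from changes in genotype frequencies. Genotypes had to have ≥ 100 starting reads, and estimates < 0.5 were set to 0.5.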
In the case of U35C C55G, the yeast fitness turned out to be 0.59.
Take U13C G25C C30G: the yeast fitness was determined as 0.611.
Turning to U3G C4G G6C C29A A36C G52C, the yeast fitness is at most 0.5.
Regarding U16G C24U G44A C46G, the yeast fitness is at most 0.5.
The figure for G18C C30U U64A is at most 0.5.
C22U A43C U53C C62G: the yeast fitness is at most 0.5.
In the case of U8G C11U C24U A37U C66A it was at most 0.5.
U2C G10C G41A G50C: the yeast fitness is 0.585.
Consider U26G C60A, for which the yeast fitness was 0.593.
A36C G39A: the yeast fitness was at most 0.5.
G10A U32C G63A: the yeast fitness was at most 0.5.
In the case of C24A C30U A65G A69U, the yeast fitness is at most 0.5.
As to U7A G56C C66U, the yeast fitness is at most 0.5.
Turning to A15U C46A, the yeast fitness came to 0.719.
For U7C U19A C31U C49U, the yeast fitness was 0.678.
In the case of A15U C66G it was 0.671; in that of C34G C55G U59C C60U G67U, 0.555.
For C4U U28G C49A C62G, the yeast fitness is at most 0.5.
In the case of C27G A36G A40G A69U it was at most 0.5; in that of G17C C24G U28A C30U G38U A65U A69C, at most 0.5; in that of C4A U7A C31U C61G, at most 0.5.
Regarding G18A G23A C33A A65C, the yeast fitness amounted to 0.624.
On to A36G G41A A43G C60U A70C, for which the yeast fitness was at most 0.5.
The figure for C30G U32A G48A G67C is 0.568; for C5G A20C C29G it is 0.538.
On to C22U G38A A40C, for which the yeast fitness was found to be 0.541.
For the variant U35C A36G A45C, the yeast fitness came to 0.825.
For the variant U7G A21C, the yeast fitness was 0.588.
Consider G17A A36C, for which the yeast fitness amounted to 0.558.
For the variant C24U A45G G68C, the yeast fitness was 0.641.
Take G9C U32G A70C: the yeast fitness is at most 0.5.
Take G39C A69C: the yeast fitness was 0.834.
For the variant U3A U8A, the yeast fitness came to 0.723.
Regarding G23A A45G, the yeast fitness came out at 0.645.
Regarding C4A C34G, the yeast fitness came to 0.563.
In the case of C22U C61G A69G it was 0.574.
As to C29U G48C G52A A69U, the yeast fitness was at most 0.5.
With U13C C34G C55A, the yeast fitness was at most 0.5.
For C29G C49G U53G A57G, the yeast fitness is at most 0.5.
Regarding G12A C27G A42C, the yeast fitness was determined as 0.548.
Turning to G17A C27U, the yeast fitness was determined as 0.711.
Regarding C24G C33U A43G U47A, the yeast fitness amounted to 0.682.
C33G A42G G52A C62A A69U A70U: the yeast fitness was at most 0.5.
G9A A42G C49A G58A: the yeast fitness is at most 0.5.
Take U3C C61U: the yeast fitness was found to be 0.847.
C5U U26A A65G: the yeast fitness is 0.739.
U2A C31G A65U G67C: the yeast fitness was at most 0.5.
Regarding U19C C22U C61A A70G, the yeast fitness is at most 0.5.
For the variant G23C C30A, the yeast fitness came to 0.6.
Regarding G12A A36G U47G U54C A65U, the yeast fitness is at most 0.5.
As for U13C C29A G51C, the yeast fitness was 0.624.
In the case of C5U C24G U32G A36G C60A A65U it was 0.535.
Consider C4U U32C C34U G38A, for which the yeast fitness is at most 0.5.
Consider C11G C34U C55U, for which the yeast fitness is at most 0.5.
In the case of A14G A37G C55G it was at most 0.5.
For the variant A14G U19G G48C U54G A65C, the yeast fitness was at most 0.5.
The figure for C5U G9A A65G is 0.736.
Regarding A43G G48A G50A G51A C62U, the yeast fitness was at most 0.5.
C5U G23C: the yeast fitness turned out to be 0.644.
Regarding U7G C11G C34U G41A C60A C61U G63C C66U, the yeast fitness is at most 0.5.
Take U19G G50A G51C C55G C61U: the yeast fitness is at most 0.5.
Consider G12A A43U A45C A57G C60U G68C, for which the yeast fitness is at most 0.5.
For U8C G39A, the yeast fitness came to 0.874.
The figure for A42G C62U is 0.962.
On to G48A C66G A70G, for which the yeast fitness turned out to be 0.632.
Consider A42U A43G G52C C60A, for which the yeast fitness was at most 0.5.
Turning to G6A A37C A42C A69C, the yeast fitness is at most 0.5.
For the variant A69C A70U, the yeast fitness came to 1.05.
On to C31G C46A G63C A65U, for which the yeast fitness turned out to be 0.509.
As to G17C A21G C27U C33G A42U G48A A57G, the yeast fitness is at most 0.5.
As to U8C C27A G52A, the yeast fitness is at most 0.5.
The figure for C4G A37G G51A A57G is 0.523.
On to U35C A43G U54C, for which the yeast fitness is at most 0.5.
In the case of C5U G39C U59A C60G it was at most 0.5.
G25A G50A A69C: the yeast fitness came out at 0.676.
U16A G23C U32C C33U: the yeast fitness was at most 0.5.
With C27A C31G A45C C55U, the yeast fitness was at most 0.5.
On to C5G A36U C61U A65C G67A G68A, for which the yeast fitness is at most 0.5.
In the case of C27A G44A A69C it was at most 0.5.
The figure for U19A C30G A40C G67C is at most 0.5.
As to C33A G38C G50A, the yeast fitness is at most 0.5.
For U8C A14C G50A A57C, the yeast fitness was at most 0.5.
In the case of C60A A65U it was 0.58; in that of U3G A45C U54C A69U, 0.793; in that of C24U C33G G52C C61U, at most 0.5.
U7A C11A A20G G23A U26G G50A G52A C60U C61G: the yeast fitness was at most 0.5.
Take G10A A57U: the yeast fitness was 0.607.
Consider U2G C34U A40G C46A, for which the yeast fitness is at most 0.5.
U7G A15G C27A: the yeast fitness was determined as 0.567.
The figure for U64A G67A is 0.84; for C5U C34G A45C C66G it is at most 0.5; for C24G U28C U54A it is at most 0.5.
The figure for A43U A45C is 0.837.
In the case of G6C A45C G58A, the yeast fitness was 0.587.
Regarding G10A C61U, the yeast fitness amounted to 0.744.
Regarding G6A U8C C62U, the yeast fitness is 0.604.
In the case of U3A C31U G52A it was 0.614; in that of C11U C46U, 1.
On to A21G C33A G41C, for which the yeast fitness is at most 0.5.
As to C22A C46G A70C, the yeast fitness came out at 0.57.
As for U8G G38C G39C A40G G44A C46G G52A, the yeast fitness was at most 0.5.
U26C A36G: the yeast fitness was found to be 0.856.
Turning to C11A U16A C30G G44C C61A, the yeast fitness is at most 0.5.
The figure for A45C A70G is 0.957.
As for U3G A37C A40G U47C, the yeast fitness is at most 0.5.
In the case of U19G A45C A70U it was 0.557.
C31G G52C A57U: the yeast fitness turned out to be 0.599.
With U16A C27U G38A C60G A65C, the yeast fitness was at most 0.5.
C5U G9C A15C G38C C49G G68C: the yeast fitness was at most 0.5.
For U3C A14U A65C, the yeast fitness is at most 0.5.
Take C11U A15G U26G U28C C33A C55G: the yeast fitness is at most 0.5.
Take C4U G58C U64A: the yeast fitness was 0.848.
Regarding C11A A21G C34U A37G G52C A57U A69U, the yeast fitness was at most 0.5.
In the case of A14G C24U A36C A43U A69U, the yeast fitness was at most 0.5.
For the variant G18A C34U A43C, the yeast fitness was at most 0.5.
The figure for U8A C22U C49U A69C A70C is 0.545; for C4A U8A C24U C55U G68C it is at most 0.5; for C11U C24U G44C C49A it is at most 0.5.
In the case of G12A C49A, the yeast fitness is 0.67.
A21G C27G C49U: the yeast fitness amounted to 0.557.
On to A20G C31A, for which the yeast fitness turned out to be 0.8.
In the case of U7A G68C it was 0.811; in that of A37C G44A, 0.776; in that of G12C U28G A37G G41A G48A G67C, at most 0.5.
On to C29A U32A A45C A65C, for which the yeast fitness amounted to 0.651.
For the variant U32A G56C A69U, the yeast fitness amounted to 0.53.
As for G6A C24G C34G, the yeast fitness was at most 0.5.
The figure for G9C U16G A37C is 0.735.
Regarding C5U C22U C66U, the yeast fitness is at most 0.5.
As for G25A C46G, the yeast fitness was found to be 0.99.
For the variant U3C A20U U64A, the yeast fitness was found to be 0.594.
As to C5U G39A G51U G58C, the yeast fitness is at most 0.5.
The figure for C5U G51C U53C A69G is at most 0.5; for A37C C49U C60G it is at most 0.5; for U8C C22A C33G G39C U54C it is at most 0.5.
In the case of U3C G9C C11U C30G A43C C55U, the yeast fitness was at most 0.5.
Consider U3A U54G A57C, for which the yeast fitness was at most 0.5.
The figure for G25C G41C C46U A65U is 0.551.
As to C27A C30G C49U G56C C66U, the yeast fitness was at most 0.5.
The figure for C4G C46U G48A is 1.04.
Take A15G C29A: the yeast fitness amounted to 0.558.
For A20C U53G, the yeast fitness stood at 0.623.
C4U C34G G63C A69C: the yeast fitness was at most 0.5.
In the case of G17A C24A U35A, the yeast fitness was at most 0.5.
Consider G17A A43C, for which the yeast fitness amounted to 0.698.
Turning to G17A A40U G48A, the yeast fitness was at most 0.5.
With C11G A45U C61G, the yeast fitness is at most 0.5.
With G12C U32G, the yeast fitness was 0.689.
For U13G A21C C46U G50A U64A A69U, the yeast fitness was at most 0.5.
C5A C22A A40G: the yeast fitness is at most 0.5.
As for G17C A21C U26A, the yeast fitness was at most 0.5.
The figure for U13G A20G U28A A70U is 0.873; for U54C A57G it is 0.919; for C27G A65C it is 0.641.
Turning to A21U C24A A45U C62A A69C, the yeast fitness was at most 0.5.
In the case of G17A G18C G39C it was 0.588; in that of C22U A40U A43G A65U, 0.536.
In the case of C5U U7G C34G G44A U59G G68U, the yeast fitness was at most 0.5.
With U16G G18A A21U A40C G58C A65C C66G, the yeast fitness is at most 0.5.
Take G12A G41C C60G A70U: the yeast fitness is at most 0.5.
For the variant C30U A42G C55U, the yeast fitness is 0.545.
In the case of C34G A69C it was 0.589.
For U16A U19C C46A A57G C61A A70C, the yeast fitness was determined as 0.656.
On to U19G C30A A45U G58C A69U, for which the yeast fitness was at most 0.5.
Regarding C27U C55G, the yeast fitness was 0.675.
As to C5G U19A C30G G39C U53C C55A, the yeast fitness was at most 0.5.
As to C11U A15G C27G C60U C62G C66G, the yeast fitness is at most 0.5.
